High-throughput results as filed in PubChem.
The list is not random: actives were taken first. Their share in the collection is about 3.5%.
RAM network inh – inhibitors of the yeast RAM network, primary screen, dse1pr::URA3 reporter, 5-FOA selection. AID 868, 2007. S. cerevisiae dse1pr::URA3 reporter, 5-FOA growth OD615, 2 d; analog-sensitive cbk1-as2 kinase mutant strain. inhibition, % at 50 µM. 1.8% of 190,000 active;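 active = inhibition above a set limit, 3 SD over mean compound inhibition, cut at about 8.4% in these data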;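 also: 0% = DMSO-only wells with no growth and 100% = 10 µM 1-NA-PP1 full growth; inhibition rescues growth on 5-FOA so higher OD means more RAM inhibition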
Yeast growth inh – growth inhibitors of yeast BB579 in restrictive medium, primary screen, yeast lifespan-shortening project, S. cerevisiae. OD615, 48 h. 0.51% of 140,000 active. AID 804, 2007. inhibition, % at 10 µM;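 active = inhibition above a set limit, 3 SD over the mean compound inhibition, cut at about 44% in these data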
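test system = yeast BB579 (DeaD) | buffer or medium = restrictive CSMM-D medium | doses = single compound dose of 10 µM, 0.25% DMSO final | times = 4 h preincubation and 48 h exposure at 30 °C | technique = culture absorbance at 615 nm | benchmarks = amphotericin B 10 µg/mL, positive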
MT stabilize HCS – microtubule stabilizers in HeLa cells, primary screen, imaging, high-content imaging; AID 2205, 2009; HeLa tubulin immunostaining HCS, 24 h; share of cells brighter than vehicle mean+2SD; % tubulin-high responders, % at 10 µM; 0.83% of 200,000 active;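 active = plate Z-score above 3 for both tubulin-high and condensed-nucleus cell shares, with cell loss under 80%, at 10 µM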;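 also: anti alpha tubulin signal scored within the nucleus-defined area of each cell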
HMGR II inh – inhibitors of E. faecalis class II HMGR, primary screen, biochemical, Enterococcus faecalis; HMG-CoA reductase (Enterococcus faecalis, mvaE); 0.41% of 190,000 active; purified E. faecalis HMGR, NADPH absorbance 340 nm kinetic; inhibition, % at 10 µM;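 active = inhibition above a set limit, the median over all tested compounds plus 3 SD, cut at about 9.5% in these data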;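 also: enzyme runs in reverse so mevalonate oxidation gives rising NADPH absorbance; 0% = complete reaction with DMSO and 100% = background rate lacking mevalonate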
bCat nuc transl – modulators of beta-catenin nuclear translocation, primary screen, imaging, HeLa cells, immunofluorescence, high-content | nuclear translocation activity, % at 5 µM | 0.3% of 190,000 active | AID 1665, 2009;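 active = nuclear translocation activity above 50% at 5 µM, with a well cell count of 50 or more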;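 also: per-cell ratio of nuclear to cytoplasmic median beta-catenin stain intensity; plate controls were DMSO negative control for no effect and GSK-3 inhibitor IX positive control for full effect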
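Technique: fluorescence imaging of beta-catenin antibody stain plus DAPI / Material: human HeLa cell line / Incubation: compound treatment 24 h, 37°C, 5% CO2 / Read-out basis: % activation of per-cell nuclear versus cytoplasmic median beta-catenin signal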
Yeast lifespan up – compounds extending yeast replicative lifespan, primary screen, S. cerevisiae, OD615; inhibition of the nicotinamide effect, % at 10 µM; 0.68% of 130,000 active; S. cerevisiae growth with nicotinamide; deaD strain in restrictive glucose medium;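 active = inhibition above a set limit, placed 3 SD over the median of all compounds, cut at about 26% in these data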;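 also: 0% = nicotinamide-treated wells and 100% = cells grown without nicotinamide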
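Material: Modified budding yeast, DeaD strain | Medium: Restrictive glucose medium | Probe or stimulus: 1.5 mM nicotinamide | Dosing: Single dose 10 µM compound, 0.25% DMSO | Times: 48 h at 30 °C | Technique: OD615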
Starred values were filed as active, the others as inactive; nt = no result given.

SMILES	RAM network inh	Yeast growth inh	MT stabilize HCS	HMGR II inh	bCat nuc transl	Yeast lifespan up
CCOc1ccc(N2C(=O)CC(Sc3ccccc3C(=O)O)C2=O)c([N+](=O)[O-])c1 (stereo not drawn)	4	nt	3	2	-5	nt
COC(=O)c1ccc(Oc2cc(C)nc(SC)n2)cc1	1	-58	51*	-3	8	-14
O=C(NC(=S)Nc1cccc(Cl)c1N1CCCCC1)c1ccc2c(c1)OCCO2	5	-6	29*	-4	86*	6
c1ccc(Sc2ncccn2)nc1	nt	nt	nt	nt	-1	nt
Cc1cc(C)n2nc(N)c(N=Nc3ccc(Cl)cc3)c2n1	9.5*	-34	4	0	-3	-3
CCOc1ccccc1-c1nc(-c2cccc(Br)c2)no1	8.7*	-30	2	2	2	-10
COc1ccc(-n2cccc2/C=C2\C(=N)N3N=C(c4ccco4)SC3=NC2=O)cc1	2	nt	2	-5	0	nt
COC(=O)c1nnn(-c2nonc2N)c1CN1CCc2ccccc21	0	0	36*	0	0	-10
Cc1ccc(C)c(C(C)NC(=O)c2ccc(Br)o2)c1 (stereo not drawn)	2	nt	3	-1	1	nt
Cc1cc(C)n(C(=O)CNC(=O)C(c2ccccc2)c2ccccc2)n1	8.8*	-55	3	-1	-2	nt
COc1ccccc1NC(=S)NC(=O)/C=C/c1ccco1	0	-15	4	-6	0	-7
COC(=O)CNC(=O)COC(=O)Cc1ccc(Cl)cc1	2	nt	3	-1	-2	nt
C/C(=N/NC(=O)c1cc(C)[nH]n1)c1ccco1	nt	nt	nt	nt	0	nt
O=[N+]([O-])c1cccc(N/N=C/c2cc([N+](=O)[O-])ccc2O)c1	2	nt	4	-6	3	nt
CC(=O)N1CCN(Cc2nc3cc(NC(=O)NC4CCCCC4)ccc3n2C)CC1	2	nt	2	2	-1	nt
Fc1ccc(N/N=C2/CC(c3ccccc3)Oc3ccccc32)c(F)c1 (stereo not drawn)	3	86*	3	3	nt	-7
Cc1ccc(-c2csc3ncnc(Sc4nnc(CN5CCCCCC5=O)o4)c23)cc1	2	-25	19*	-6	0	-1
COc1ccc(/C=N/NC(=O)c2cccc(NC(C)=O)c2)c(C(=O)O)c1OC	1	nt	2	2	-1	nt
COC(=O)Cc1ccc(NC(=S)NCCSc2ccc(Cl)cc2)cc1	nt	nt	nt	nt	1	nt
CC(C)CNC(=S)N1CCC(C(=O)c2ccc3c(c2)OCCO3)CC1	0	nt	1	4	-1	nt
COc1ccc(OC)c(C(=O)CSc2nnc(-c3ccc(OC)c(OC)c3)o2)c1	10*	-38	2	1	nt	-2
COCCCN(C(=S)Nc1cc(Cl)cc(Cl)c1)C(C)c1ccncc1 (stereo not drawn)	0	-36	2	-1	4	41*
CC1C/C(=C/c2ccncc2)C(=O)/C(=C/c2ccncc2)C1 (stereo not drawn)	0	nt	37*	1	nt	nt
Cc1ccc(C2=NNC(C(O)C(O)C(O)C(O)CO)S2)cc1 (stereo not drawn)	1	-26	42*	-2	-2	-17
ClCC1NCC(c2ccccc2Cl)c2c1[nH]c1ccccc21 (stereo not drawn)	0	nt	5	-1	1	nt
SMILES	RAM network inh	Yeast growth inh	MT stabilize HCS	HMGR II inh	bCat nuc transl	Yeast lifespan up
Cc1ccc2c(c1)c(-c1ccccc1)nc1nnnn12	1	nt	3	-9	0	nt
O=C(O)c1cn[nH]c1-c1cccc([N+](=O)[O-])c1	1	nt	5	-8	-1	nt
CC1SC2(NC1=O)C1CC3CC(C1)CC2C3 (stereo not drawn)	2	nt	2	-8	-3	nt
NC(=O)CN1CCN(S(=O)(=O)c2ccc(Br)cc2)CC1	1	nt	1	0	0	nt
CCOc1ccccc1C(=O)N1CCN(c2cccc(Cl)c2)CC1	2	-54	15*	1	69*	-3
O=C(COC(=O)c1ccncc1)Nc1ccccc1	2	nt	2	-24	-3	nt
CC(=O)N1C(=O)N(C(C)=O)C2C1N(C)C(=O)N2C(C)=O (stereo not drawn)	-1	nt	1	0	2	nt
O=C(Nc1nc(-c2ccccn2)cs1)c1ncc(Cl)c(Cl)c1Cl	2	59*	4	-4	-1	-20
CCCN1C(=O)/C(=C/c2ccncc2)SC1=S	1	-48	6	-1	1	54*
O=[N+]([O-])c1cc(CN2CCCC2)c2cccnc2c1O	1	60*	4	0	-1	-3
COc1ccc(Cc2nnc(SCC(=O)N3CCCCC3)o2)cc1	0	nt	2	-9	0	nt
Cc1ccc(/C=N/NC(=O)c2cc(-c3cccnc3)nc3ccccc23)cc1	1	nt	7	1	83*	nt
COc1cnc(SCCC(F)=C(F)F)[nH]c1=O	2	nt	3	-5	0	nt
O=S(Cc1ccc(Cl)cc1)CC(O)(c1ccccc1)c1ccccc1 (stereo not drawn)	2	18	33*	0	-1	-5
CC(=O)Nc1ccc2nc(NC(=O)COc3ccccc3Cl)sc2c1	9.9*	nt	2	2	-2	nt
CCC(=NCc1ccc(Cl)c(Cl)c1)c1nc(-c2ccco2)oc1O	11*	-43	4	-1	-1	-6
COc1ccccc1NC(=O)/C(C#N)=C/C=C/c1ccco1	3	-18	41*	-1	61*	-4
Cc1ccc(CNC(=O)c2ccc(CN3CCOCC3)cc2)cc1	3	-52	3	11*	-2	-7
S=C(NCc1ccc2[nH]c3c(c2c1)CCCC3)Nc1ccccc1	2	12	2	9.8*	-1	-4
CCO/C=C1/C(=O)N(Cc2ccccc2)C(=O)c2ccccc21	-1	13	3	-2	4	32*
O=C(c1ccc(Cl)c([N+](=O)[O-])c1)N1CCN(c2ccccn2)CC1	1	-7	3	-3	2	6
COC(=O)c1c(C)oc(C)c1S(=O)(=O)NC(c1ccccc1)c1ccccc1	nt	nt	nt	nt	0	nt
O=C(CNc1cccc2ccccc12)N/N=C/C(Br)=C/c1ccccc1	0	-54	48*	-6	0	10
